Screening results: PubChem, Broad Institute
In the library only some 3.1% were active in any assay of this set; here they are far more common.
Cneo AK release – causes C. neoformans cell lysis; lysis activity, % at 15 µM; 360,000 compounds, 0.2% hits; adenylate kinase release luminescence, 4 h; normalised: neutral wells 0, clomiphene wells 100; AID 651654;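 active means mean lysis activity across replicates of at least 80%, whatever share of replicates individually reach that level; inactive means mean lysis activity below 80%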
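Material: C. neoformans cells; Schedule: 4 h static compound exposure, 37 °C, read 1 h post-reagent; Measured by: adenylate kinase release luminescence; Read-out: signal increase indicating cell lysis; Controls: Clomiphene as positive lysis control.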
rRNA inh HTS – inhibits bacterial ribosomal RNA function over humanized ribosomes; E. coli WT GFP vs humanized-ribosome RFP mutants, fluorescence, 24 h; stronger effect = lower value; DMSO median 0, no signal -100; GFP signal change (wild-type ribosome), % (test concentration not listed); 350,000 compounds, 1.6% hits;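 active means significant combined selectivity score with lowered wild-type GFP, culture density cut under 30%, mutant RFP and density less affected; inactive means any of these conditions unmet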
HIV Env fusion – HIV envelope-mediated fusion inhibition | HeLa-JRFL Env/CEM21 cell fusion, luciferase | inhibition, % at 12.3 µM | 360,000 compounds, 1.1% hits;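 active means mean replicate inhibition score of at least 50 and every replicate individually at or above 50; inconclusive means only one of the two criteria met; inactive means mean below 50 and not all replicates reaching 50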;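 further: 0% = plate neutral controls and 100% = maraviroc near 300 nM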
CFTR F508del cor – correctors of CFTR F508del function in bronchial epithelial cells | 350,000 compounds, 0.36% hits | activity (quench increase), % at 7.58 µM | CFBE cells, YFP halide quenching; stimulated with forskolin plus potentiator P3; % fluorescence drop versus neutral controls;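 active means mean added fluorescence quench of at least 8% versus neutral control, with both replicates also reaching 8%; inconclusive means only one of the mean or replicate conditions met; inactive means mean below 8% and not both replicates reaching 8%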;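 further: cells transiently co-express mutant CFTR-F508del with the halide-sensitive YFP; corrector assay measuring rescue of mutant channel to the surface after 24 h compound exposure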
GSIS activator – primary screen for activators of insulin secretion dependent on glucose, INS-1E cells, GLuc reporter luminescence; AID 743287; INS-1E GLuc reporter insulin secretion, 2-3 h; activation, % at 16.6 µM; 370,000 compounds, 0.61% hits;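 active means lowest replicate activation of at least 40%, so every replicate reaches that level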;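 further: 0% = median of neutral control wells and 100% = median of IBMX positive control wells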
miR122 inh – blocks miR-122 activity in Huh7 sensor cells; Huh7 miR-122 Renilla luciferase sensor, 48 h; neutral wells = 0, positive control = 100; activation (reporter increase), % at 12.5 µM; 340,000 compounds, 0.3% hits;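 active means mean replicate activation score at least 90 and every replicate individually at or above 90; inconclusive means only one of the two criteria met; inactive means neither criterion met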;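 further: higher luciferase means less miR-122 activity so hits act as miR-122 inhibitors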
HepG2 cytotox – kills or reduces viability of HepG2 cells | shares compounds with rRNA inh HTS | ATP luminescence, 72 h | activity change, negative = cytotoxicity, unspecified at 26 µM | 30 tested, under 10 active | AID 743480;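 active means compounds whose fitted half-maximal signal-loss concentration is at most twice their highest valid dose; inconclusive means flat curve with 30 to 70% signal loss, or poor fit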
AID977621 – wild-type E. coli growth inhibition versus H69 humanized strain – H69 mutant RFP, wild-type GFP, cherry-pick, dose response | shares compounds with rRNA inh HTS | fluorescence, 24 h | activity change, negative = inhibition at 50 µM | 1,900 tested, under 10 active | AID 977621;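 active means Wild-type ribosome reporter drop at least double the humanized mutant ribosome reporter drop, growth loss under a set limit; inconclusive means no clear call, values can overlap the other calls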;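 further: wild-type GFP and H69 mutant RFP strains grown together 50/50 in each well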
AID977628 – growth of wild-type and h24-humanized E. coli strains – h24 mutant RFP vs wild-type GFP, cherry-pick, dose response | E. coli WT GFP strain growth, fluorescence, 24 h | shares compounds with rRNA inh HTS | 1,900 tested, under 10 active | AID 977628 | activity change, negative = inhibition at 50 µM;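 active means compound lowering the normal-ribosome reporter at least twice as much as the humanized-ribosome reporter, growth loss under a set limit; inconclusive means no clear call, values can overlap the other calls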;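 further: wild-type GFP and h24 humanized RFP strains co-cultured 1 to 1 per well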
An asterisk follows results filed as active; ? = inconclusive; . = no result given; [ ] = remark or other dose.

SMILES	Cneo AK release	rRNA inh HTS	HIV Env fusion	CFTR F508del cor	GSIS activator	miR122 inh	AID977621	AID977628	others
COc1cccc(NC(=O)c2ccc(NCCCN3CC(C)CC(C)C3)c([N+](=O)[O-])c2)c1 (centres undefined)	.	-46*	2	4	-23	.	?	-5.1
CCOC(=O)c1ccc(NC(=O)c2n[nH]c(=O)c3ccccc23)cc1	.	6	15	-2	6	2	.	.
O=C(Nc1ccc(F)cc1)N1C[C@H]2[C@@H](c3ccccc31)[C@H](CO)N2C(=O)c1ccccn1	-12	1	.	-2	0	20[16.7 µM]	.	.
Cc1ccc2sc(N(CCCN(C)C)C(=O)c3ccc(S(=O)(=O)N4CCc5ccccc5C4)cc3)nc2c1C	-2	-29*	.	-3	-52	-1	-1.3	-1.3
C[C@@H]1CN([C@H](C)CO)C(=O)CCCn2nncc2CO[C@@H]1CN(C)C(=O)Nc1ccc(C(F)(F)F)cc1	0	-18*	.	-2	-7	0[16.7 µM]	-15	?
C[C@@H]1CCCCO[C@H](CN(C)C(=O)c2ccncc2)[C@@H](C)CN([C@@H](C)CO)C(=O)c2cc(NC(=O)Cc3ccccc3)ccc2O1	0	-3	-7[16.7 µM]	-1	22	-5[16.7 µM]	.	.
Cc1cc(NC(=O)c2sc(Nc3ccc(F)c(Cl)c3)nc2N)no1	-1	-22*	-18	-4	-18	-1	-10	0.055
COc1ccc2c(c1)[C@@]1(OCCC=C[C@H]1C)C(=O)N2C/C=C(\C)CCC=C(C)C	.	23	8	-1	-22	.	.	.
CCOc1ccc(S(=O)(=O)N(C)c2ccc(OCC(=O)NCc3cccnc3)cc2)cc1	.	-20*	3	-2	-2	.	3.3	-9.2
Nc1nc2ncc(CNc3ccc(C(=O)N[C@@H](CCC(=O)O)C(=O)O)cc3)nc2c(=O)[nH]1	5	.	.	-4	.	-6	.	.
Cc1cc(C(O)c2ncc(-c3ccccc3Cl)[nH]2)ccc1F (centres undefined)	1	3	1	-2	-11	40	.	.
COc1ccc2[nH]c3c(=O)n(CCCCC(=O)NCCC(C)C)c(=S)[nH]c3c2c1	.	-25*	1	-2	-31	.	.	.	HepG2 cytotox=11
COc1cccc(S(=O)(=O)N2CCCCN3[C@H](CO)[C@@H](c4ccc(C#CC(C)C)cc4)[C@@H]3C2)c1	-2	7	.	-1	-10	-1[16.7 µM]	?	.
COc1cccc(S(=O)(=O)N2CCCCN3[C@@H](CO)[C@H](c4ccc(C#CCC(C)C)cc4)[C@@H]3C2)c1	7	-18	.	-1	34	7[16.7 µM]	.	.
CNC(=O)c1cc(C(=O)c2ccc(C(F)(F)F)cc2F)c[nH]1	.	-25*	5	1	-2	.	-7	?
COCCNC(=O)C[C@H]1C[C@@H]2c3cc(NC(=O)NC4CCCCC4)ccc3O[C@@H]2[C@@H](CO)O1	1	3	-8[16.7 µM]	-2	8	-2[16.7 µM]	.	.
C[C@@H]1CN([C@H](C)CO)C(=O)c2cccc(NC(=O)c3ccncc3)c2O[C@@H]1CN(C)S(=O)(=O)c1ccc(Cl)cc1	-1	-23*	.	3	-18	15[16.7 µM]	.	?
Cc1cc(Br)cn2c(Cc3cccc(Cl)c3)c(-c3ccco3)nc12	.	-21*	0	-1	4	.	4.2	-3.1
Cc1cc(Cl)ccc1OCC(=O)NCCCn1ccnc1	.	.	0	.	.	.	.	.
CNS(=O)(=O)c1cc(-c2nnc(Nc3ccc(CC(N)=O)cc3)c3ccccc23)ccc1C	0	-41	-7	2	-8	.	.	.
C[C@H](CO)N1C[C@H](C)[C@H](CN(C)C(=O)CCCN(C)C)OCCCC[C@H](C)Oc2ccc(NC(=O)Nc3cccc4ccccc34)cc2C1=O	6	-1	-20[16.7 µM]	0	-4	2[16.7 µM]	-7.2	?
C[C@H](CO)N1C[C@H](C)[C@@H](CN(C)S(C)(=O)=O)Oc2ccc(NS(=O)(=O)c3cccs3)cc2CC1=O	2	3	3[16.7 µM]	0	5	0[16.7 µM]	.	.
CO[C@H]1CN(C)C(=O)c2cc(NC(=O)c3cnccn3)ccc2OC[C@H](C)N(C(C)=O)C[C@@H]1C	0	1	.	-1	2	.	.	.
COc1ccc(-n2nc3cc(N)c(Br)cc3n2)cc1	-12	-27*	-104	-5	-2	-4	-1.5	-11
Cc1ccccc1S(=O)(=O)N1C[C@@H](O)COC[C@@H]2O[C@@H](CC(=O)O)CC[C@H]21	-2	5	-13[16.7 µM]	2	8	-2[16.7 µM]	.	.
SMILES	Cneo AK release	rRNA inh HTS	HIV Env fusion	CFTR F508del cor	GSIS activator	miR122 inh	AID977621	AID977628	others
Fc1ccc(-c2nc3ccc(Cl)cn3c2Cc2cccc(Cl)c2)cc1	2	-21*	0	-4	-10	4	8.2	-17
CCOc1ccccc1NC(=O)c1cc(SC)ccc1Cl	-1	-30*	-42	2	-5	5	-13	-7.5
Cn1c(SCC(=O)N2CCN(c3ccccc3)CC2)nnc1-c1c[nH]c2ccccc12	1	-7	33	1	.	-7	.	.
CCN(C(=O)COC(=O)c1cc(-c2ccccc2)nc2ccc(Br)cc12)C1CCS(=O)(=O)C1 (centres undefined)	.	1	10	-1	-18	.	.	.
O=C(Cc1ccc(Br)cc1)Nc1cccc(-c2cn3c(n2)SCC3)c1	.	-21*	11	-1	6	.	-11	-12
CC(CCc1ccccc1)NC(=O)CCC1CCCC1 (centres undefined)	1	-21*	20	.	-1	-3	-3.5	-5.7
CCC(C)C(=O)Nc1nc2ccc(OC)cc2s1 (centres undefined)	-2	-22*	-59	-1	-13	1	-21	.
COc1ccc2c3c([nH]c2c1)[C@@H](CO)N(CC1CCOCC1)CC31CN(C(=O)C2CCOCC2)C1	.	1	.	4	3	.	.	.
O=C(CSc1nc2ccccc2[nH]1)Nc1ccc(F)c(F)c1	2	.	2	.	.	-4	.	.
COc1ccc(C(=O)c2c(C)oc3ccc(O)cc23)cc1	2	-22*	-1	1	.	-6	-17	.
